Tests used:
[1] = (§1) Inhibition of RANKL-induced C57BL/6 mouse BMDM differentiation into osteoclasts after 4 days in presence of M-CSF by TRAP assay; format: functional; details: C57BL/6, BMDM, 96 h
Method in brief: (§2)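 Bone marrow cells from femurs and tibiae of 6–8-week-old female C57BL/6 mice; after red-cell lysis, 3 days in α-MEM/10% FBS with penicillin-streptomycin and M-CSF (50 ng/mL); adherent cells kept as BMMs. BMMs (4 × 10^4/well) given M-CSF (50 ng/mL) plus RANKL (100 ng/mL) with vehicle or compound, 4 days. TRAP activity of culture supernatant with chromogenic substrate, OD 540 nm.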

BMDM [2] = assay: as §1; format: functional; method in brief: as §2
BMDM [3] = assay: Inhibition of RANKL-induced C57BL/6 mouse BMDM differentiation into osteoclasts after 4 days in presence of M-CSF by TRAP staining-based light microscopy; format: functional
Method in brief: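 BMMs (6–8-week-old female C57BL/6 mouse femur/tibia marrow, 3 days with M-CSF 50 ng/mL) seeded at 4 × 10^4/well. Cultured 4 days with M-CSF (50 ng/mL), RANKL (100 ng/mL) and vehicle or compound. Fixed in 10% formalin for 5 min, then TRAP-stained by kit to show TRAP-positive multinucleated osteoclasts.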

Mus musculus = organism: Mus musculus; assay: Cytotoxicity against C57BL/6 mouse BMDM assessed as decrease in cell viability at IC50 after 4 days in presence of RANKL/M-CSF by XTT assay; format: toxicity; details: 96 h

Structure (SMILES) | IC50 [1] [µM] | inhibition (BMDM [2]) | inhibition (BMDM [3]) | Activity (Mus musculus)
CC1=C(C)[C@@]2(C[C@](C)(O)[C@H]3C[C@H](O)[C@@]4(C)C5=CC[C@H]6C(C)(C)C(=O)[C@H](O)C[C@]6(C)C5=C[C@@H](O2)[C@]34C)OC1=O | 7.4 | Dose-dependent effect | Dose-dependent effect | Non-Toxic
CC1=C(C)[C@@]2(C[C@](C)(O)[C@H]3C[C@H](O)[C@@]4(C)C5=CC[C@H]6C(C)(C)[C@@H](O)C(=O)C[C@]6(C)C5=C[C@@H](O2)[C@]34C)OC1=O | 4.5 | Dose-dependent effect | Dose-dependent effect | Non-Toxic
C=C(CC[C@@H](C(=O)O)[C@H]1[C@H](O)C[C@@]2(C)C3=CC[C@H]4C(C)(C)C(=O)CC[C@]4(C)C3=CC[C@]12C)C(C)C [POLYPORENIC ACID B] | 4.9 | Dose-dependent effect | Dose-dependent effect | Non-Toxic

From ChEMBL document CHEMBL3856214, “Lanostane Triterpenes Isolated from Antrodia heteromorpha and Their Inhibitory Effects on RANKL-Induced Osteoclastogenesis” (J Nat Prod, 2016)
